FXIa inh 1536: blocks human coagulation factor XIa protease activity; purified FXIa, Boc-Glu-Ala-Arg-AMC fluorogenic substrate; inhibition, % at 5 µM; actives 0.14% (n = 220,000);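 active = inhibition of at least 40%; inactive = inhibition below 40%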;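 note: fluorescence of freed AMC excited at 355 nm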
thrombin 1536: blocks human thrombin protease activity; alpha-thrombin, Boc-VPR-AMC fluorogenic substrate cleavage; P00734; actives 0.26% (n = 220,000); inhibition, % at 5 µM; AID 1046;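 active = inhibition at or above 40%; inactive = inhibition below 40%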
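Material: Human alpha-thrombin protein | Buffer or medium: pH 7.5 Tris-saline with Tween 20 | Reagent: Boc-VPR-AMC substrate, 15 µM final | Schedule: Reaction at ambient temperature | Detection: AMC fluorescence at 355 nm excitation and 460 nm emission | Evaluation: Percent inhibition scaled between no-compound controls and no-enzyme blanks | Controls: no-compound enzyme wells and no-enzyme blanks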
KLK5 inh: inhibitors of human kallikrein 5 | actives 0.59% (n = 210,000) | AID 873 | inhibition, % at 5 µM | Q9Y337 | recombinant hK5, fluorogenic AMC substrate cleavage;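 active = inhibition of 40% or more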
Target sequence (Q9Y337 67-293 limits assumed): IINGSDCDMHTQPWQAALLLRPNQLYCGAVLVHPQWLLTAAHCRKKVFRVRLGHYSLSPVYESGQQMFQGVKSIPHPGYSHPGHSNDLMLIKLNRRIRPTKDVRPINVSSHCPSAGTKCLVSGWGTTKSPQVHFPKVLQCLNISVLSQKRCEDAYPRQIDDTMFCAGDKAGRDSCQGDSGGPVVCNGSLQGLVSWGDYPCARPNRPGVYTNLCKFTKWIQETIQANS
FXIIa inh 1536: factor XIIa (human) inhibition. actives 0.3% (n = 220,000). purified FXIIa, Boc-QGR-AMC fluorogenic substrate, 2 h. P00748. inhibition, % at 5 µM. AID 800; in the data active = inhibition above about 40%
A number is an active result; 0 = inactive; - = not tested or not shown. The list is not random: actives were taken first. Their share in the collection is about 1%.

SMILES | FXIa inh 1536 | thrombin 1536 | KLK5 inh | FXIIa inh 1536
Cc1ccccc1N1C(=S)NC2c3ccccc3OC1(C)C2C(=O)N(C)C (stereo not given) | 0 | 0 | 0 | 0
Cc1cc(C(=O)NP(=O)(N2CC(C)OC(C)C2)N2CC(C)OC(C)C2)c(C)n1C1CC1 (stereo not given) | 0 | - | 0 | 0
CC(CCc1ccccc1)NC(=O)c1ccc(Cl)nc1 (stereo not given) | 0 | 0 | 0 | 0
O=C(O)c1cc(-c2ccc3c(c2)OCO3)nc2ccccc12 | 0 | 0 | 0 | 0
COc1ccc(N2CC(C(=O)Nc3ccc(S(=O)(=O)Nc4nc(C)cc(C)n4)cc3)CC2=O)cc1 (stereo not given) | 0 | 0 | 0 | 0
CCc1c(C)nc2ccc(Br)cc2c1SCCC#N | 0 | 0 | 0 | 0
C=C(C)CSc1nnc(-c2ccc(OC)cc2)n1N | 0 | 0 | 45 | 0
COCCCNC(=O)C1CCCN(S(C)(=O)=O)C1 (stereo not given) | 0 | 0 | 0 | 0
CCc1ccc[n+](-c2[nH]c(=O)sc2/C=N/NC([S-])=Nc2ccccc2)c1 | 0 | 0 | 0 | 0
CCC(=O)n1nc(-c2ccc(Cl)cc2)nc1NCc1ccccc1 | 0 | 71 | 0 | 0
CCCCC(=O)N1C/C=C\C(c2ccc(OC)cc2)N(Cc2ccc(F)cc2)C(=O)C1 (stereo not given) | 0 | 0 | 0 | 0
O=C(Nc1ccccc1Cl)C1CC(=O)N(c2ccccc2)C1 (stereo not given) | 0 | 0 | 0 | 40.6
Cn1c(SCC(=O)N2CCCC2=O)nnc1-c1ccccc1F | 0 | 0 | 0 | 0
O=C(N[C@H](C(=O)O)c1ccccc1)C1CCC(Cn2nnc3ccccc3c2=O)CC1 (stereo not given in full) | 0 | 0 | 0 | 43
COc1ccc(NS(=O)(=O)c2ccc(NS(=O)(=O)c3ccc(C)cc3)cc2)nn1 | 0 | 0 | 64.6 | 0
O=C(NC1CCCCC1)C(c1ccc(O)c(O)c1)N(C(=O)Cn1nnc2ccccc21)c1cccc(O)c1 (stereo not given) | 0 | 0 | 0 | 0
O=C(N/N=C/c1ccccc1)c1sccc1OCc1ccc(F)cc1 | 0 | 0 | 0 | 0
CCOC(=O)CNC(=O)Cn1cnc2c(nnn2-c2cccc(Cl)c2)c1=O | 0 | 0 | 0 | 43
O=C(NCc1cccnc1)C(=O)C1C(=O)Nc2ccccc21 (stereo not given) | 0 | 0 | 41 | 0
O=c1cc(-c2ccccc2Cl)oc2c([N+](=O)[O-])c(O)cc(O)c12 | 0 | 0 | 0 | 0
COc1ccc(N(Cc2cc3cccc(C)c3[nH]c2=O)C(=O)C2CCCO2)cc1 (stereo not given) | 0 | 0 | 54 | 0
COc1ccc(Cl)cc1NC(=O)Nc1cn(C)nc1C | 45 | 0 | 57 | 0
CC(=O)Nc1cccc(C(=O)/C=C/c2ccc(C)cc2)c1 | 0 | 0 | 61.4 | 0
O=C(Nc1ncnc2sc3c(c12)CCCCC3)c1ccc(F)cc1 | 0 | 0 | 0 | 47.4
Cc1cc(C)c(C)c(S(=O)(=O)Nc2ccccc2C(=O)NCCCn2ccnc2)c1C | 0 | 0 | 0 | 0
SMILES | FXIa inh 1536 | thrombin 1536 | KLK5 inh | FXIIa inh 1536
O=C(COC(=O)c1ccccc1Br)Nc1ccc(F)cc1 | 0 | 0 | 0 | 41.3
O=C(NCc1ccccc1)c1ccc(Cl)nc1 | 45 | 0 | 0 | 0
CCOC(=O)C1CCCN(c2c(NCCc3ccccc3)c(=O)c2=O)C1 (stereo not given) | 0 | 0 | 0 | 0
CCOc1ccc(NC(=O)CC2C(=O)N(CC)C(=S)N2NC(=O)c2ccncc2)cc1 (stereo not given) | 0 | 0 | 0 | 0
CC(OC(=O)CCC(=O)c1cccs1)C(=O)Nc1ccccc1[N+](=O)[O-] (stereo not given) | 0 | 0 | 0 | 0
O=C(O)CP(=O)(c1ccccc1)c1ccccc1 | 0 | 0 | 42 | 0
O=C(NCCCCNC(=O)C1CCCC1)C1CCCC1 | 0 | 0 | 0 | 0
COc1ccccc1-c1nnc(SCC(=O)O)n1-c1ccc(C)cc1 | 0 | 0 | 0 | 0
O=C(Oc1ccc(=O)n(-c2ccccc2)n1)c1cccc(Cl)c1 | 68.0 | 0 | 0 | 0
Cc1ccccc1NNC(=O)C(=O)NNc1ccccc1C | 0 | 0 | 50.2 | 0
CCOC(=O)c1c(NC(=O)CSc2nnc(-c3cccnc3)o2)sc(C(C)=O)c1C | 0 | 0 | 48 | 0
Cc1cc(Nc2ccc(F)cc2F)n2nc(C)nc2n1 | 0 | 0 | 0 | 0
O=C(CC1Oc2ccccc2NC1=O)NCCCN1CCCC1=O (stereo not given) | 0 | 0 | 53.3 | 0
O=c1c2[nH]c3cccc(Cl)c3c2ncn1CCN1CCCCC1 | 0 | 0 | 0 | 43
O=C(NCC1(N2CCOCC2)CCCCC1)c1cccc(S(=O)(=O)N2CCc3ccccc3C2)c1 | 0 | 0 | 0 | 0
COC(=O)c1ccc2nc(NC(=O)CSCC(=O)OCC(=O)c3ccccc3)sc2c1 | 0 | 0 | 0 | 0
CCN1CCN(c2cc(C(C)C)nc3c(-c4ccccc4)c(C)nn23)CC1 | 0 | 0 | 0 | 0
COc1ccc(S(=O)(=O)N2CCCC2C(=O)Nn2cnnc2)cc1 (stereo not given) | 0 | 0 | 0 | 43.3
CSc1nc(SCC(=O)O)c2c3c(sc2n1)COC(C)(C)C3 | 0 | 0 | 0 | 52
Cc1ccc(SC[C@H](c2ccccc2)N2CCN(CC(C)C)CCC2=O)cc1 | 0 | 0 | 0 | 0
O=C(NCCCN1CCN(CCCNC(=O)c2cc([N+](=O)[O-])ccc2Cl)CC1)c1cc([N+](=O)[O-])ccc1Cl | 0 | 0 | 43.0 | 0
Cc1ccc(S(=O)(=O)NN2C(=O)/C(=C/c3cccn3C)SC2=S)cc1 | 0 | 0 | 41 | 0
O=C(CSc1c2c(nc3ccccc13)CCCC2)NCc1ccco1 | 0 | 0 | 0 | 0
O=c1c2[nH]c3cccc(Cl)c3c2ncn1CC1CCCO1 (stereo not given) | 0 | 0 | 0 | 0
O=C(Nc1cccc(S(=O)(=O)N2CCCCC2)c1)Nc1ccc(Cl)cc1Cl | 0 | 0 | 0 | 0
SMILES | FXIa inh 1536 | thrombin 1536 | KLK5 inh | FXIIa inh 1536
O=C(Oc1ccc2c(=O)c(Cl)coc2c1)c1ccncc1 | 42.5 | 0 | 0 | 41.3
CC1=CC(C)(C)N(C(=O)CNC2CCCCC2)c2cc(C)ccc21 | 0 | 0 | 0 | 0
CSc1ccc(NC(=O)Nc2cccn(Cc3ccccc3)c2=O)cc1 | 0 | 0 | 66.1 | 0
Nc1sc2c(c1C(=O)NC1CCS(=O)(=O)C1)CCC2 (stereo not given) | 0 | 0 | 45.0 | 0
COc1ccc(OCC(O)CNC(=O)Nc2cc(F)ccc2C)cc1 (stereo not given) | 0 | 0 | 0 | 0
O=C(NCCc1ccc2c(c1)OCCO2)c1ccc([N+](=O)[O-])cc1Cl | 0 | 0 | 40.5 | 0
CCN(CC)S(=O)(=O)c1cccc(NC(=O)/C=C/c2cccc([N+](=O)[O-])c2)c1 | 0 | 95 | 67 | 0
Cc1nn(CC(=O)c2ccc(Cl)s2)c(C)c1[N+](=O)[O-] | 43 | 0 | 0 | 0
O=C1NCC(COCc2ccco2)O1 (stereo not given) | 0 | 103 | 0 | 0
CN=C(Nc1cc(Cl)ccc1Cl)SC1CC(=O)N(c2ccc(C(=O)OC)cc2)C1=O (stereo not given) | 0 | 0 | 0 | 0
CCN1CCN(c2cc(C(C)(C)C)nc3c(-c4ccccc4)c(C)nn23)CC1 | 0 | 0 | 46.7 | 0
O=C(COC(=O)COc1ccccc1[N+](=O)[O-])NC1CCCC1 | 0 | 0 | 0 | 0
CCOC(=O)CSc1nnc(-c2ccco2)n1-c1ccc(C)cc1 | 0 | 0 | 45.4 | 0

Screening results deposited in PubChem by PCMD.
